Assay results taken from ChEMBL document CHEMBL1909525, “Synthesis and anticonvulsant activity of novel 2,6-diketopiperazine derivatives. Part 1: perhydropyrrole[1,2-a]pyrazines” (Eur J Med Chem, 2011).
Active and inactive are the calls of the source. The rule behind the calls is not given here.

How the values were obtained:
Mus musculus [1] = test: Anticonvulsant activity in albino Carworth Farms No.1 mouse assessed as protection against maximal electroshock-induced seizure at 30 mg/kg, ip after 0.5 hrs; format: functional, organism-based; set-up: dose 30 mg/kg
Procedure, shortened: (§1)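 Mouse MES test with compound given i.p. (30, 100 or 300 mg/kg) in 0.5% methylcellulose; tested at 0.5 and 4 h. Corneal stimulus of 50 mA at 60 Hz for 0.2 s, electrodes primed with 0.5% butacaine in 0.9% NaCl. Protection is abolition of hindlimb tonic extension; scored as protected/tested.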

Rattus norvegicus [2] = test: Anticonvulsant activity in po dosed albino Sprague-Dawley rat assessed as protection against maximal electroshock-induced seizure after 0.25 hrs; format: functional
Procedure, shortened: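 Rats dosed orally, compound in 0.5% methylcellulose. MES at 150 mA, 60 Hz, 0.2 s; scMET with pentylenetetrazole 70 mg/kg s.c. plus 30 min observation; rotorod for toxicity.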

Mus musculus [3] = test: Anticonvulsant activity in albino Carworth Farms No.1 mouse assessed as protection against subcutaneous metrazol-induced seizure at 100 mg/kg, ip after 0.5 hrs; format: functional, organism-based; set-up: dose 100 mg/kg
Procedure, shortened: (§2)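 Mouse scMET test. Compound given i.p. (30, 100 or 300 mg/kg) in 0.5% methylcellulose. Pentylenetetrazole 85 mg/kg (CD97) given s.c. at 0.5 or 4 h, then mice observed for 30 min. Protection is absence of clonic spasms; scored as protected/tested.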

Mus musculus [4] = test: Anticonvulsant activity in albino Carworth Farms No.1 mouse assessed as protection against maximal electroshock-induced seizure at 100 mg/kg, ip after 0.5 hrs; format: functional, organism-based; set-up: dose 100 mg/kg; procedure, shortened: as §1
Mus musculus [5] = test: Anticonvulsant activity in albino Carworth Farms No.1 mouse assessed as protection against electric-current for 3 secs-induced seizure at 100 mg/kg, ip after 0.25 hrs by 6Hz minimal clonic seizure test; format: functional, organism-based; set-up: dose 100 mg/kg
Procedure, shortened: (§3)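 6 Hz psychomotor seizure test in mice. Compound given i.p. as a suspension in 0.5% methylcellulose. Corneal stimulation at 32 mA, 0.2-ms monopolar rectangular pulses at 6 Hz for 3 s, from a constant-current device. Tests run 0.25–4 h after dosing. A mouse counted as protected if it resumed normal exploratory behaviour within 10 s; scored as protected/tested.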

Rattus norvegicus [6] = organism: Rattus norvegicus; test: Activation of voltage-gated sodium channel in Wistar rat cerebral prefrontal coronal slices assessed as increase of 0.1 Hz current-induced current amplitude at 100 uM after 5 mins by whole cell voltage clamp method
Procedure, shortened: (§4)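 Whole-cell voltage clamp on mechanically dispersed mPFC cells from coronal prefrontal slices of 3-week-old male Wistar rats. Bath: TEA-OH 90, NaCl 30, HEPES 10, MgCl2 2, CaCl2 2, glucose 15 mM, pH 7.4. Na+ currents evoked at 0.1 Hz by a step to -20 mV (30 ms) after a -100 mV prepulse (1000 ms). Amplitude compared before and after 5 min compound application; n = 3.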

Mus musculus [7] = test: Anticonvulsant activity in albino Carworth Farms No.1 mouse assessed as protection against electric-current for 3 secs-induced seizure at 75 mg/kg, ip after 0.5 hrs by 6Hz minimal clonic seizure test; format: functional, organism-based; set-up: dose 75 mg/kg; procedure, shortened: as §3
Mus musculus [8] = test: Anticonvulsant activity in ip dosed albino Carworth Farms No.1 mouse assessed as protection against subcutaneous metrazol-induced seizure after 0.25 hrs; format: functional; details: albino Carworth Farms No.1, 0.25 h
Procedure, shortened: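 Mouse quantification at the time of peak effect, compound given i.p. in 0.5% methylcellulose. Groups of at least eight mice received varied doses until at least two points fell between 100 and 0% response. ED50 (MES, scMET) and TD50 (rotorod) with 95% CI by probit analysis (Finney). PI = TD50/ED50 MES.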

Mus musculus [9] = test: Anticonvulsant activity in albino Carworth Farms No.1 mouse assessed as protection against electric-current for 3 secs-induced seizure at 75 mg/kg, ip after 4 hrs by 6Hz minimal clonic seizure test; format: functional, organism-based; set-up: dose 75 mg/kg; procedure, shortened: as §3
Mus musculus [10] = test: Anticonvulsant activity in albino Carworth Farms No.1 mouse assessed as protection against maximal electroshock-induced seizure at 300 mg/kg, ip after 0.5 hrs; format: functional, organism-based; set-up: dose 300 mg/kg; procedure, shortened: as §1
Mus musculus [11] = test: Anticonvulsant activity in albino Carworth Farms No.1 mouse assessed as protection against subcutaneous metrazol-induced seizure at 30 mg/kg, ip after 0.5 hrs; format: functional, organism-based; set-up: dose 30 mg/kg; procedure, shortened: as §2
Rattus norvegicus [12] = test: Anticonvulsant activity in albino Sprague-Dawley rat assessed as protection against pilocarpine-induced status epilepticus at 130 mg/kg, ip measured after time from first stage 3 seizures; format: functional, organism-based; set-up: dose 130 mg/kg
Procedure, shortened: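 Male albino Sprague-Dawley rats, 150–180 g. Compound given i.p., then a challenge dose of pilocarpine at 0 min or at 30 min. Outcome scored as protection or no protection from seizures (protected/tested), with body weight change recorded.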

[13] = Neurotoxicity in ip dosed albino Carworth Farms No.1 mouse assessed as motor impairment after 0.25 hrs by rotarod test; format: toxicity, organism-based; details: Carworth Farms No.1 (albino), in vivo
Procedure, shortened: (§5)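 Mouse quantification at the time of peak effect, compound given i.p. in 0.5% methylcellulose. Groups of at least eight mice received varied doses until at least two points fell between 100 and 0% response. PI = TD50/ED50 MES.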

Rattus norvegicus [14] = organism: Rattus norvegicus; test: Inhibition of voltage-gated sodium channel in Wistar rat cerebral prefrontal coronal slices assessed as decrease of 0.1 Hz current-induced current amplitude at 10 to 100 uM after 5 mins by whole cell voltage clamp method; procedure, shortened: as §4
Rattus norvegicus [15] = organism: Rattus norvegicus; test: Inhibition of voltage-gated sodium channel in Wistar rat cerebral prefrontal coronal slices assessed as decrease of 10 Hz current-induced current amplitude at 10 to 100 uM after 5 mins by whole cell voltage clamp method
Procedure, shortened: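 Na+ currents recorded by whole-cell voltage clamp in dispersed mPFC cells from coronal prefrontal slices of 3-week-old male Wistar rats. TEA-based bath, pH 7.4. Trains of 100 pulses at 10 Hz, each a step to -20 mV after a -100 mV prepulse. Amplitude decline over the train compared between control and 5 min compound application; n = 3.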

Mus musculus [16] = test: Anticonvulsant activity in albino Carworth Farms No.1 mouse assessed as protection against electric-current for 3 secs-induced seizure at 100 mg/kg, ip after 0.5 hrs by 6Hz minimal clonic seizure test; format: functional; procedure, shortened: as §3
Mus musculus [17] = test: Anticonvulsant activity in albino Carworth Farms No.1 mouse assessed as protection against electric-current for 3 secs-induced seizure at 75 mg/kg, ip after 0.25 hrs by 6Hz minimal clonic seizure test; format: functional, organism-based; set-up: dose 75 mg/kg; procedure, shortened: as §3
Rattus norvegicus [18] = test: Toxicity in albino Sprague-Dawley rat pilocarpine-induced status epilepticus model assessed as change in body weight in non-protected rat at 130 mg/kg, ip measured after 24 hrs of time from first stage 3 seizures; format: organism-based; set-up: dose 130 mg/kg, route intraperitoneal; details: in vivo
Procedure, shortened: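 Male albino Sprague-Dawley rats (150–180 g) received compound i.p., then a pilocarpine challenge immediately (0 min) or 30 min after treatment. The outcome was protection or no protection from seizures, scored as number protected/number tested. Average body weight change (g) ± S.E.M. was reported separately for protected and non-protected rats.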

Mus musculus [19] = organism: Mus musculus; test: Protective index, ratio of TD50 for albino Carworth Farms No.1 mouse to ED50 for albino Carworth Farms No.1 mouse by maximal electroshock-induced seizure test; format: functional; procedure, shortened: as §5
Mus musculus [20] = test: Anticonvulsant activity in albino Carworth Farms No.1 mouse assessed as protection against electric-current for 3 secs-induced seizure at 100 mg/kg, ip after 4 hrs by 6Hz minimal clonic seizure test; format: functional, organism-based; set-up: dose 100 mg/kg; procedure, shortened: as §3
Rattus norvegicus [21] = organism: Rattus norvegicus; test: Inhibition of voltage-gated sodium channel in Wistar rat cerebral prefrontal coronal slices assessed as decrease of […] current-induced current amplitude at 10 uM after 5 mins by whole cell voltage clamp method (reference value: 4.2%); set-up: scale not given: the % may be the effect or the level left

SMILES: O=C1NC(=O)[C@@H]2CCCN2[C@H]1c1ccccc1
- Activity (Mus musculus [1]): inactive
- ED50 (Rattus norvegicus [2]): 39.7 mg/kg
- Activity (Mus musculus [3]): inactive
- Activity (Mus musculus [4]): Active
- Activity (Mus musculus [5]): Active
- Activity (Rattus norvegicus [6]): 8.4%
- Activity (Mus musculus [7]): Active
- ED50 (Mus musculus [8]): 87.9 mg/kg
- Activity (Mus musculus [9]): inactive
- Activity (Mus musculus [10]): inactive
- Activity (Mus musculus [11]): inactive
- Activity (Rattus norvegicus [12]): Active
- TD50 at 0.25 h [13]: 122 mg/kg
- inhibition (Rattus norvegicus [14]): inactive
- inhibition (Rattus norvegicus [15]): inactive
- Activity (Mus musculus [16]): inactive
- Activity (Mus musculus [17]): Active
- Activity (Rattus norvegicus [18]): -22.5 g
- Ratio TD50/ED50 (Mus musculus [19]): 1.7
- Activity (Mus musculus [20]): inactive
- Activity (Rattus norvegicus [21]): 5.3%
